Columns and labels:
protease XIV = experiment: Enzymatic degradation of Aβ fibrils by protease XIV; assay type: in vitro ADME; conditions: protease XIV 100 μg/mL, 24 h, 0.1 M phosphate buffer pH 7.4, 37°C; MALDI-TOF
In short: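 Fibrils from 100 μM Aβ(1-42) were aged 2 days at 37°C, then digested with the enzyme. Products (about 1 μg/mL peptide) were mixed with saturated sinapic acid in ACN/0.1% TFA (1:2) and run by MALDI-TOF over 20–5000 Da. Enzyme alone served as control. Cleavage patterns were inferred from substrate specificity (C-terminal to aromatic and basic residues) and fragment masses.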

neprilysin (NEP) = neprilysin (NEP) (Homo sapiens, UniProt P08473); experiment: Enzymatic degradation of Aβ fibrils by neprilysin; assay type: in vitro ADME; conditions: NEP 50 μg/mL, 48 h, 0.1 M phosphate buffer pH 7.4, 37°C; AFM
In short: (§1)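 Fibrils were made from Aβ(1-42): 5 mM in DMSO, sonicated 10 min at 37°C, diluted to 100 μM in 10 mM HCl, sonicated 30 min, filtered through 10,000 MWCO, then held 2 days at 37°C. After enzyme treatment, fibrils on gold-coated substrates were imaged by tapping-mode AFM in air with a 3 N/m silicon cantilever. Tip-convolution calibration gave true dimensions.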

[1] = target: insulin degrading enzyme (IDE) (Homo sapiens, UniProt P14735); experiment: Enzymatic degradation of Aβ fibrils by insulin degrading enzyme; assay type: in vitro ADME; conditions: IDE 50 μg/mL, 48 h, 0.1 M phosphate buffer pH 7.4, 37°C; AFM
In short: as §1

[2] = Circular dichroism, secondary structure content; assay type: physicochemical; conditions: CD at 37°C, filtered (10K MWCO) samples
In short: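 Microfibrils were measured by CD at 37°C before and after enzymatic degradation (24 or 48 h). Spectra were taken at 12 nm·sec−1 and 1 nm resolution, with 4 scans averaged. Enzyme-only solutions were subtracted. Data were expressed as molar residue ellipticity using 42 residues and 0.3 mM peptide. Secondary-structure content was estimated by a published method.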

[3] = MFTIR, secondary structure of microfibrils in air; assay type: physicochemical; conditions: amide I region deconvoluted
In short: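 Aβ(1-42) fibrils, formed by incubating 100 μM peptide in dilute HCl for 2 days at 37°C, were deposited on gold-coated substrates. Infrared microscopy was done in reflection mode at 4 cm−1 resolution with a liquid-nitrogen-cooled MCT detector.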

neprilysin (NEP), sequence (P08473 whole entry, species assumed): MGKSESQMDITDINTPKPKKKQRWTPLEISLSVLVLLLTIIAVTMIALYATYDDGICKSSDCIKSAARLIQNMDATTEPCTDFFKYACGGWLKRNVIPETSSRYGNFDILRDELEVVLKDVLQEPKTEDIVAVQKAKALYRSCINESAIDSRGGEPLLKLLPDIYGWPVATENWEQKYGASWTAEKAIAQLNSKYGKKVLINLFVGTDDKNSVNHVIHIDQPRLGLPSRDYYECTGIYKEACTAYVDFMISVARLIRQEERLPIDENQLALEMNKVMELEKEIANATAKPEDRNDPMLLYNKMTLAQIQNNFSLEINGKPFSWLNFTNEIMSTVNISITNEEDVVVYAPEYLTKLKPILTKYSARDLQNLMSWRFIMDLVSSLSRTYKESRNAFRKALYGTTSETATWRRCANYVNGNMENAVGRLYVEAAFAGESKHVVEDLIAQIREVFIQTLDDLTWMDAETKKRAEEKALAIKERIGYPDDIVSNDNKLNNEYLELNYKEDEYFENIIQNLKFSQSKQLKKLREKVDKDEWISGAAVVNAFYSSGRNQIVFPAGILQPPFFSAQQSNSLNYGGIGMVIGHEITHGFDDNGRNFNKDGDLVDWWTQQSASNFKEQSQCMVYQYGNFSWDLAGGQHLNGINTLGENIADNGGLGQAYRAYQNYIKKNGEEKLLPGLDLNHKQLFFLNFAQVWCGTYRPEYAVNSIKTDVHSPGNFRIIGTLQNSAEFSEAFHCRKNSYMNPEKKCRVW

With “Aβ microfibrils: Fibrils of purchased Aβ(1-42) peptide, incubated in DMSO/10 mM HCl at 37°C for 2 days” the “full-length Aβ(1-42) after degradation by protease XIV” value (protease XIV) was “no full-length Aβ(1-42) peptides”, the “degradation on exposure to NEP” value (neprilysin (NEP)) was “almost no significant degradation” and the “degradation on exposure to IDE” value [1] was “almost no significant degradation”. The “beta-strand structures, filtered samples” value [2] was 18±3%, the “alpha-helix and random coil content” value [3] was 12±2% and the beta-sheet content [3] was 71±8%. For the same substance, the turns content [3] was 17±5%.

Reference: article PMC2871304 (Biochemistry, 2010)
